The record followed here is ChEMBL document CHEMBL1143246, “Design and synthesis of bicyclic pyrimidinones as potent and orally bioavailable HIV-1 integrase inhibitors” (J Med Chem, 2008).

Data set [1] concerns Human immunodeficiency virus 1. Kind of data set: Antiviral activity against HIV1 in human MT4 cell assessed as inhibition of virus spread in presence of 10% fetal bovine serum. It counts as functional. The following applies: Human immunodeficiency virus 1, MT4; read-out: CIC95. A digest of the protocol: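 Spread of HIV-1 infection in MT-4 human T-lymphoid cell culture with 10% fetal bovine serum; CIC95 is the concentration inhibiting spread by ≥95%; mean of at least three independent experiments.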

The nature of data set [2]: Inhibition of recombinant HIV1 integrase strand transfer activity.
In data set [3] the test system is Human immunodeficiency virus 1. Kind of data set: Antiviral activity against HIV1 in human MT4 cell assessed as inhibition of virus spread in presence of 50% normal human serum. The format is functional. The following applies: Human immunodeficiency virus 1, MT4; read-out: CIC95. A digest of the protocol: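 Spread of HIV-1 infection in MT-4 human T-lymphoid cell culture with 50% normal human serum; CIC95 is the concentration inhibiting spread by ≥95%; mean of at least three independent experiments.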

A further data set is filed under the species Homo sapiens. Put plainly: Protein binding in human plasma. The following applies: read-out: PPB (converted).
Data set [4] is described as follows: Oral bioavailability in rat at 3 mg/kg. The format is ADME, organism-based. The following applies: in vivo. A digest of the protocol: (§1)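 In vivo PK: iv dosing in DMSO/PEG400/H₂O mixtures, oral dosing as methylcellulose suspension. Half-life was taken after iv dosing; AUC and Cmax after po dosing.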
The subject of data set [5] is Liver microsomes. Kind of data set: Metabolic stability in human liver microsomes in presence of UDPGA. The format is ADME, Microsome. The gist of the method:
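Liver microsomes (1 mg/mL) with test compound at 2 µM, incubated with UDPGA or NADPH; degradation measured by LC/MS/MS after 1 h.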
For orientation: Liver microsomes are vesicles of endoplasmic reticulum, rich in cytochrome P450 enzymes.

A short description of data set [6]: Plasma clearance in rat at 3 mg/kg, po or 3 mg/kg, iv. It counts as ADME, organism-based. A digest of the protocol:
as §1

Data set [7] has as its system Liver microsomes. Kind of data set: Metabolic stability in rat liver microsomes in presence of UDPGA. The format is ADME, Microsome.
For a further data set, the system named is Liver. Put plainly: Metabolic stability in dog liver microsomes in presence of UDPGA. It counts as ADME, Canis lupus familiaris, Microsome.

One may read the IC50 as the concentration that gives 50% inhibition. The term bioavailability denotes dose-corrected exposure relative to a reference, in per cent.

With `CN(C(=O)c1nc2ncccn2n1)C1CCCn2c1nc(C(=O)NCc1ccc(F)cc1)c(O)c2=O` (racemic), the IC95 in [1] and in data set [3] was 250 nM each time. In addition, the IC50 in data set [2] is 10 nM.

Turning to `O=C(NCc1ccc(F)cc1)c1ncnc(O)c1O`, the IC95 in [1] and in data set [3] was more than 10000 nM each time. Besides, in data set [2], the IC50 came to 60 nM.

As for `CN(C(=O)CS(=O)(=O)N(C)C)[C@@H]1CCCn2c1nc(C(=O)NCc1ccc(F)cc1)c(O)c2=O`, the values for the IC95 in [1] and in data set [3] were 31 nM and 62 nM, respectively. Also, the IC50 in [2] came out at 7 nM.

Regarding `CN1CCN(S(=O)(=O)N(C)[C@@H]2CCCn3c2nc(C(=O)NCc2ccc(F)cc2)c(O)c3=O)CC1`, the IC95 in data set [1] came out at 13 nM; in [3], 20 nM. For the same molecule, the IC50 in [2] is 10 nM.

With `CN(C)C(=O)C(=O)N(C)C1CCCn2c1nc(C(=O)NCc1ccc(F)cc1)c(O)c2=O` (racemic), the IC95 in [1] stood at 38 nM; in data set [3], 40 nM. Besides, the IC50 in data set [2] stood at 7 nM.

For the molecule `CN(C1CCCn2c1nc(C(=O)NCc1ccc(F)cc1)c(O)c2=O)S(=O)(=O)N1CCCCC1` (racemic), the figures for the IC95 in data set [1] and in [3] were 63 nM and 125 nM, respectively. The IC50 in data set [2] worked out at 9 nM.

For the molecule `CN(C(=O)Cn1cccn1)C1CCCn2c1nc(C(=O)NCc1ccc(F)cc1)c(O)c2=O` (racemic), the IC95 in [1] and in data set [3] was more than 1000 nM throughout. Moreover, in data set [2], the IC50 turned out to be 3 nM.

Regarding `CN(C)C1CCCCn2c1nc(C(=O)NCc1ccc(F)cc1)c(O)c2=O` (racemic), in data set [2], the concentration for half-maximal inhibition (IC50) was found to be 550 nM.

As to `CN(C1CCCCn2c1nc(C(=O)NCc1ccc(F)cc1)c(O)c2=O)S(C)(=O)=O` (racemic), the IC95 in [1] was found to be 31 nM; in data set [3], 125 nM. Moreover, the IC50 in data set [2] came out at 16 nM.

Consider `CN(C(=O)CS(=O)(=O)N(C)C)C1CCCn2c1nc(C(=O)NCc1ccc(F)cc1)c(O)c2=O` (racemic), for which the figures for the IC95 in data set [1] and in data set [3] were 16 nM and 47 nM, respectively. Further, the concentration for half-maximal inhibition (IC50) in data set [2] was 9 nM. In addition, in the data set listed under Homo sapiens, the fraction unbound was 0.19.

With `CN(C)C(=O)C(=O)N(C)[C@@H]1CCCn2c1nc(C(=O)NCc1ccc(F)cc1)c(O)c2=O`, the IC95 in data set [1] amounted to 67 nM; in data set [3], 98 nM. In data set [2], the IC50 was determined as 19 nM.

For `CN(C)C1CCn2c1nc(C(=O)NCc1ccc(F)cc1)c(O)c2=O` (racemic), the IC50 in [2] was 7 nM.

On to `O=C(NCc1ccc(F)cc1)c1nc2n(c(=O)c1O)CCCCC2`, for which the IC50 in data set [2] was determined as 19 nM.

For `CN(C(=O)CS(C)(=O)=O)C1CCCCn2c1nc(C(=O)NCc1ccc(F)cc1)c(O)c2=O` (racemic), the IC95 in [1] was 63 nM; in data set [3] it was 125 nM. Also, the IC50 in data set [2] is 17 nM.

Consider `CC(=O)N(C)C1CCCCn2c1nc(C(=O)NCc1ccc(F)cc1)c(O)c2=O` (racemic), for which the results for the IC95 in data set [1] and in [3] were 250 nM and 500 nM, respectively. Besides, in [2], the IC50 worked out at 8 nM.

For the molecule `CN(C)C1CCCn2c1nc(C(=O)NCc1ccc(F)cc1)c(O)c2=O` (racemic), the IC50 in data set [2] came to 69 nM.

`CC(=O)N(C)C1CCn2c1nc(C(=O)NCc1ccc(F)cc1)c(O)c2=O` (racemic): the IC95 in data set [1] and in data set [3] was more than 1000 nM each time. In addition, the IC50 in data set [2] is 9 nM.

For the molecule `CN1CCCN(C2CCCCn3c2nc(C(=O)NCc2ccc(F)cc2)c(O)c3=O)S1(=O)=O` (racemic), the IC95 in data set [1] was found to be 78 nM; in data set [3], 156 nM. The IC50 in data set [2] was found to be 6 nM.

As for `CN(C1CCCn2c1nc(C(=O)NCc1ccc(F)cc1)c(O)c2=O)S(C)(=O)=O` (racemic), the bioavailability in data set [4] is 47%. The values for the Stability with Liver microsomes [5], in the data set with Liver microsomes [7] and in the data set with Liver were 74 %/hr, 88 %/hr and 29 %/hr, respectively. The IC95 in data set [1] is 26 nM; in [3], 86 nM. Besides, the IC50 in data set [2] was determined as 12 nM. Further, in [6], the clearance came to 48 mL/min/kg.

With `CN(C1CCCn2c1nc(C(=O)NCc1ccc(F)cc1)c(O)c2=O)S(=O)(=O)N1CCOCC1` (racemic), the IC95 in data set [1] stood at 15 nM; in data set [3] it was 31 nM. Also, the IC50 in data set [2] came out at 11 nM.

As for `CN(C1CCCn2c1nc(C(=O)NCc1ccc(F)cc1)c(O)c2=O)S(=O)(=O)N1CCCC1` (racemic), the IC95 in data set [1] stood at 16 nM; in data set [3] it was 47 nM. In addition, the IC50 in data set [2] came out at 7 nM.

On to `CN1CCOCC1c1nc(O)c(O)c(C(=O)NCc2ccc(F)cc2)n1` (stereo not given), for which the IC95 in [1] was found to be 30 nM; in data set [3], 230 nM. The IC50 in data set [2] was found to be 10 nM.

On to `O=C(NCc1ccc(F)cc1)c1nc2n(c(=O)c1O)CCCCC2N1CCOCC1` (racemic), for which, in data set [2], the IC50 worked out at 62 nM.

As to `O=C(NCc1ccc(F)cc1)c1nc2n(c(=O)c1O)CCC2`, in data set [2], the IC50 stood at 8 nM.

As for `O=C(NCc1ccc(F)cc1)c1nc2n(c(=O)c1O)CCCC2`, the IC50 in data set [2] stood at 5 nM.

Turning to `CN(C)C(=O)C(=O)N(C)C1CCCCn2c1nc(C(=O)NCc1ccc(F)cc1)c(O)c2=O` (racemic), the IC95 in data set [1] was 94 nM; in data set [3], 63 nM. For the same molecule, the IC50 in data set [2] was determined as 13 nM.

Take `CN(C)C(=O)C(=O)N(C)[C@@H]1CCCCn2c1nc(C(=O)NCc1ccc(F)cc1)c(O)c2=O`: the IC95 in data set [1] was found to be 21 nM; in data set [3], 42 nM. Besides, in data set [2], the IC50 stood at 35 nM.

With `CN(C)S(=O)(=O)N(C)C1CCn2c1nc(C(=O)NCc1ccc(F)cc1)c(O)c2=O` (racemic), the IC95 in data set [1] and in data set [3] was more than 1000 nM in each case. Besides, the IC50 in data set [2] worked out at 45 nM.

In the case of `CC(c1nc(O)c(O)c(C(=O)NCc2ccc(F)cc2)n1)N(C)C` (stereo not given), the IC95 in data set [1] was found to be 130 nM; in data set [3], 500 nM. Besides, the IC50 in data set [2] was determined as 100 nM.

Turning to `O=C(NCc1ccc(F)cc1)c1nc2n(c(=O)c1O)CCCC2N1CCOCC1` (racemic), the IC50 in data set [2] is 5 nM.

Take `CN(C)C(=O)C(=O)N(C)C1CCn2c1nc(C(=O)NCc1ccc(F)cc1)c(O)c2=O` (racemic): the IC95 in data set [1] and in data set [3] was more than 1000 nM throughout. In data set [2], the concentration for half-maximal inhibition (IC50) was determined as 20 nM.

With `CN1CCCN(C2CCCn3c2nc(C(=O)NCc2ccc(F)cc2)c(O)c3=O)S1(=O)=O` (racemic), the results for the IC95 in data set [1] and in data set [3] were 16 nM and 47 nM, respectively. For the same molecule, the IC50 in [2] was 14 nM.

Regarding `CC(=O)N(C)C1CCCn2c1nc(C(=O)NCc1ccc(F)cc1)c(O)c2=O` (racemic), the IC95 in [1] and in data set [3] was 1000 nM throughout. In addition, the IC50 in [2] came to 6 nM.

With `O=C(NCc1ccc(F)cc1)c1nc2n(c(=O)c1O)CCCC2N1CCCC1` (racemic), the IC50 in data set [2] turned out to be 63 nM.

Turning to `CN1CCN(S(=O)(=O)N(C)C2CCCn3c2nc(C(=O)NCc2ccc(F)cc2)c(O)c3=O)CC1` (racemic), the IC95 amounted to 6 nM in data set [1] and 20 nM in [3]. For the same molecule, the half-inhibitory concentration (IC50) in data set [2] was determined as 7 nM.

As for `CN(Cc1ccccc1)C1CCCn2c1nc(C(=O)NCc1ccc(F)cc1)c(O)c2=O` (racemic), the IC50 in data set [2] is 4 nM.

With `CN(Cc1ccccc1)C1CCCCn2c1nc(C(=O)NCc1ccc(F)cc1)c(O)c2=O` (racemic), the IC50 in data set [2] is 62 nM.

Take `O=C(NCc1ccc(F)cc1)c1nc2n(c(=O)c1O)CCCC2N1CCCCC1` (racemic): the IC50 in data set [2] came out at 4 nM.

For `CN(C(=O)C(F)F)C1CCCn2c1nc(C(=O)NCc1ccc(F)cc1)c(O)c2=O` (racemic), the results for the IC95 in data set [1] and in [3] were 500 nM and 1000 nM, respectively. The half-inhibitory concentration (IC50) in [2] turned out to be 18 nM.

As to `Cc1nn(C)c(C)c1S(=O)(=O)N(C)C1CCCn2c1nc(C(=O)NCc1ccc(F)cc1)c(O)c2=O` (racemic), the Stability in the data set on Liver microsomes [5] stood at 90 %/hr; in the data set with Liver microsomes [7] it was 94 %/hr; in the data set on Liver, 78 %/hr. Further, the IC95 in data set [1] came to 21 nM; in data set [3] it was 63 nM. Moreover, the IC50 in data set [2] was 7 nM.

`CN1CCOCC1c1nc(C(=O)NCc2ccc(F)cc2)c(O)c(=O)n1C` (stereo not given): the IC95 in data set [1] stood at 60 nM; in data set [3], 100 nM.

With `CN(C)S(=O)(=O)N(C)C1CCCn2c1nc(C(=O)NCc1ccc(F)cc1)c(O)c2=O` (racemic), the IC95 in [1] is 16 nM; in [3], 21 nM. The IC50 in [2] was determined as 5 nM.

On to `CN(C(=O)CS(C)(=O)=O)C1CCCn2c1nc(C(=O)NCc1ccc(F)cc1)c(O)c2=O` (racemic), for which the IC95 is 16 nM in data set [1] and 22 nM in data set [3]. The IC50 in data set [2] amounted to 6 nM. In the data set filed under Homo sapiens, the fraction unbound was 0.3.

In the case of `CN(C)S(=O)(=O)N(C)C1CCCCn2c1nc(C(=O)NCc1ccc(F)cc1)c(O)c2=O` (racemic), the IC95 in data set [1] turned out to be 31 nM; in [3], 125 nM. Moreover, in data set [2], the IC50 amounted to 10 nM.

For the molecule `CS(=O)(=O)CC(=O)NC1CCCn2c1nc(C(=O)NCc1ccc(F)cc1)c(O)c2=O` (racemic), the IC95 in data set [1] and in data set [3] was 1000 nM each time. In addition, the IC50 in [2] came out at 7 nM.
